Assay results published in publication PMC3742633 (Molecular cancer therapeutics, 2013).

Legend:
Solubility = format: physicochemical
MCF7 = experiment: NCI 60 cell line screen, Sulforhodamine B Assay; format: cell-based; conditions: Homo sapiens, MCF7, 48 h
Method in brief: (§1)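 Run through the NCI-60 screening service: human cancer cell lines exposed to test compound for 48 h. Growth read as cellular protein content by sulforhodamine B staining, and GI50 derived from this.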

NCI-H522 = experiment: NCI 60 cell line screen, Sulforhodamine B Assay; format: cell-based; conditions: Homo sapiens, NCI-H522, 48 h
Method in brief: as §1

Jurkat or H522 cells = experiment: 2-[1-14C]-deoxy-D-glucose uptake; format: cell-based, human; conditions: three hours exposure, Jurkat and H522
Method in brief: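 Jurkat or H522 cells in RPMI 1640 + 10% FCS + 50 μg/ml gentamycin at 100,000/ml, treated immediately with DMSO vehicle or test compound for 3 h. Washed in glucose-free RPMI, 30 min with inhibitor, then 1 h with 14C-2-deoxyglucose (0.1 μCi/μl stock). Ice-cold washes, 0.5% SDS lysis, scintillation counting; counts normalized to BCA protein.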

Jurkat and H522 cells = experiment: F26BP measurement in cells; format: cell-based, human; conditions: three hours exposure
Method in brief: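 Cells plated at 1×10^5/well, 24 h in RPMI or DMEM (5% CO2, 37°C), then exposed to test compound for 3 h. Cells triturated, washed twice in PBS, dissolved in […] NaOH. F26BP measured by coupled enzyme reaction and normalized to BCA protein. Triplicate or quadruplicate; unpaired two-tailed t-test.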

[1] = system: H522 human lung adenocarcinoma cells; experiment: Cell viability, trypan blue exclusion; format: cell-based; conditions: NCI-H522, 48 h, read-out: IC50 cytotoxic effects (viability)
SW-620 = experiment: NCI 60 cell line screen, Sulforhodamine B Assay; format: cell-based; conditions: Homo sapiens, SW-620, 48 h
Method in brief: (§2)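 Run through the National Cancer Institute 60 cell line screening service on its panel of 59 human cancer lines in vitro. Cytostatic/toxic effect was read as cellular protein content (sulforhodamine B) over 48 h.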

M14 = experiment: NCI 60 cell line screen, Sulforhodamine B Assay; format: cell-based; conditions: Homo sapiens, M14, 48 h
Method in brief: as §1

UACC-62 = experiment: NCI 60 cell line screen, Sulforhodamine B Assay; format: cell-based; conditions: Homo sapiens, UACC-62, 48 h
Method in brief: as §2

HS 578T = experiment: NCI 60 cell line screen, Sulforhodamine B Assay; format: cell-based; conditions: Homo sapiens, 48 h
Method in brief: as §1

SMILES: O=C(C=Cc1ccc2ccccc2n1)c1ccncc1 [PFK15, 1-(4-pyridinyl)-3-(2-quinolinyl)-2-propen-1-one]
- solubility (Solubility): limited solubility
- GI50 (MCF7): 1860 nM
- GI50 (NCI-H522): 1740 nM
- effect on glucose uptake (14C-2DG) (Jurkat or H522 cells): reduced
- effect on F26BP (Jurkat and H522 cells): reduced
- IC50 [1]: 720 nM
- GI50 (SW-620): 1700 nM
- GI50 (M14): 3720 nM
- GI50 (UACC-62): 2510 nM
- GI50 (HS 578T): 20900 nM
